SR-BI HDL uptake: blocks mouse SR-BI lipid uptake from DiI-HDL; Q61009; ldlA[mSR-BI] CHO cells, DiI-HDL uptake fluorescence, 3 h; inhibition, % at 12.5 µM; 320,000 compounds, 0.96% hits; AID 488896;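 active = mean replicate inhibition of at least 70% and a set share of replicates each scoring 70 or more; inconclusive = meets just one of the two criteria; inactive = fails both criteria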
Target sequence (Q61009 whole entry, looked up): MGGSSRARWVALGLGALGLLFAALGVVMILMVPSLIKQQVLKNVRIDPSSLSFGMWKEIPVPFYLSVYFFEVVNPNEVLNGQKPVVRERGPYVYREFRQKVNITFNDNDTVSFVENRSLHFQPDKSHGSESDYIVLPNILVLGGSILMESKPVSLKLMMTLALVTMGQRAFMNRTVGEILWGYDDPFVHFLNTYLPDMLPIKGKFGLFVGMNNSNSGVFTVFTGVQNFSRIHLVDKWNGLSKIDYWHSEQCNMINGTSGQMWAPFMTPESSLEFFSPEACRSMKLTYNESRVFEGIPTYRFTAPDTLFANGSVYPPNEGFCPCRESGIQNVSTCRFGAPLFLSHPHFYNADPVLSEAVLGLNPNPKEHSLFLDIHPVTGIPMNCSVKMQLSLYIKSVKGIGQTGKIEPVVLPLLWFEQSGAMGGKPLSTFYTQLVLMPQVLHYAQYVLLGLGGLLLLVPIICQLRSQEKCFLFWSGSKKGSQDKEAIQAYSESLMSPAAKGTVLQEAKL
N-glyco inh: N-linked glycosylation inhibition. reporter increase, % at 12.5 µM. 360,000 compounds, 0.23% hits. D54 ERlucT glycosylation luciferase reporter, 24 h; percent of 100 nM tunicamycin response;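 active = mean luciferase reporter signal, scaled so untreated is 0 and the glycosylation-blocking control 100, at or above a set limit in every replicate; inconclusive = mean reaches the limit but not every replicate does; inactive = mean below the limit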;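 also: luciferase carries N-glycosylation sites so blocking glycosylation raises the light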
SR-BI DiI-HDL act: enhances SR-BI lipid uptake from DiI-HDL | CHO ldlA[mSR-BI] cells, DiI-HDL uptake fluorescence, 3 h; 100 = double the neutral-control signal | activation, % at 12.5 µM | 320,000 compounds, 0.096% hits;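 active = mean replicate activation of at least 60% and every replicate at or above 60%; inconclusive = mean or all-replicate condition met, but not both; inactive = mean below 60% and not all replicates reaching 60%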
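Material – SR-BI-overexpressing, LDLR-lacking CHO cells · Medium – BSA-supplemented, HEPES-buffered Ham's F12, pH 7.4 · Doses – single concentration · Times – compound with DiI-HDL co-incubation, 3 h at 37 °C · Measured by – bottom-read fluorescence, 550/595 nm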
Rtt109 HAT inh: C. albicans Rtt109 histone acetyltransferase inhibition; inhibition, % at 34.9 µM; 330,000 compounds, 0.16% hits; purified Rtt109/Vps75, ThioGlo CoA-SH fluorescence, 4 h; AID 540336;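 active = inhibition of at least 50% in every replicate; inconclusive = best replicate reaches 50% inhibition but some replicates fall short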
PglD inh: inhibitors of Campylobacter jejuni PglD acetyltransferase; purified PglD enzyme, DTNB colorimetric CoA detection; inhibition, % at 12.5 µM; 360,000 compounds, 0.098% hits; AID 602405; in the data active = inhibition above about 16%, passing the limit was not always enough; inconclusive = no clear call, values can overlap the other calls
HIV Env fusion: HIV envelope-mediated fusion inhibition. HeLa-JRFL Env/CEM21 cell fusion, luciferase. inhibition, % at 12.3 µM. 360,000 compounds, 1.1% hits. AID 651610;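 active = mean replicate inhibition score of at least 50 and every replicate individually at or above 50; inconclusive = only one of the two criteria met; inactive = mean below 50 and not all replicates reaching 50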
Numbers stand for hits; n = inactive; u = inconclusive; x = no result shown; [ ] = another dose, or the depositor's remark. An excerpt weighted towards active compounds, which were near 1.9% of everything screened.

SMILES	SR-BI HDL uptake	N-glyco inh	SR-BI DiI-HDL act	Rtt109 HAT inh	PglD inh	HIV Env fusion
COc1ccc(-c2cc(-c3cc(C)ccc3O)[nH]n2)cc1	n	n	n	n	x	n
Cc1cc(=O)oc2cc(OCC(=O)N3CCN(C(=O)C4COc5ccccc5O4)CC3)ccc12 (centres undefined)	88	n	n	n	n	n
Cc1nc(N2CCN(c3ccccc3)CC2)nc2c1C(=O)CC(C)C2 (centres undefined)	n	n	n	n	n	n
O=C(C=Cc1ccccc1Cl)c1ccccc1	n	n	n	n	n	n
CN(Cc1ccccc1F)c1ncnc2sccc12	x	n	x	n	n	n
COc1ccccc1/C=N/NC(=O)c1cccc2ccccc12	77.0	n	n	n	n	n
CO[C@H]1CN(C)C(=O)c2cc(NC(=O)Nc3ccccc3)ccc2OC[C@@H](C)N(C(=O)CC2CC2)C[C@@H]1C	x	x	x	x	n	n
C[C@@H](NC(=O)C[C@H]1C[C@H]2c3cc(NC(=O)Nc4ccccc4F)ccc3O[C@H]2[C@H](CO)O1)c1ccccc1	x	x	x	x	n	n
Nc1ccc(C(=O)N/N=C\c2cc(N=Nc3cccc4ccccc34)ccc2O)cc1	122.2	n	n	n	n	n
CCCc1[nH]n(-c2ccc([N+](=O)[O-])cc2)c(=O)c1C=NCCc1c[nH]c2ccccc12	79	n	n	n	x	x
O=C(c1ccc2ncsc2c1)N1CCN(c2nc3ccccc3s2)CC1	n	n	n	n	n	76.0
Cc1ccccc1OCC(=O)N/N=C/c1ccc([N+](=O)[O-])o1	n	n	n	n	x	n
O=C(Nc1ccc(S(=O)(=O)N2CCCC2)cc1)c1ccc(CN2CCOCC2)cc1	n	n	n	n	n	73.6
CC(=O)Nc1ccc(-c2ccnc3c2CC(C)(C(=O)NCCC(F)(F)F)O3)cc1 (centres undefined)	x	n	x	x	n	n
Cc1ccc(Nc2nc(N/N=C/c3c[nH]c4ccccc34)nc(N3CCOCC3)n2)cc1	110	n	n	n	x	n
COc1cc2sc3cc(NCc4ccc(C)o4)ccc3c(=O)c2cc1OC	80	n	n	n	n	n
Cc1cc2nc(-c3ccc(SCC(=O)Nc4ccc(S(=O)(=O)NC5CC5)cc4)nc3)[nH]c2cc1C	n	n	n	n	x	x
C[C@H]1CCCCO[C@@H](CN(C)Cc2ccc(C(F)(F)F)cc2)[C@@H](C)CN([C@@H](C)CO)C(=O)c2cc(NC(=O)Cc3ccccc3)ccc2O1	x	x	x	x	n	75[16.7 µM]
C[C@H](CO)N1C[C@H](C)[C@H](CN(C)C(=O)C2CC2)Oc2cc(C#CCN(C)C)ccc2S1(=O)=O	x	x	x	x	x	n
O=C(c1ccc(NS(=O)(=O)c2cccc([N+](=O)[O-])c2)cc1)N1CCN(C(=O)c2ccco2)CC1	n	n	63	n	n	x
CSc1ccccc1CNc1nc(NCC2CC2)nc2ccsc12	x	n	x	x	n	56.3
CO[C@@H]1CN(C)C(=O)c2ccc(NC(=O)Nc3ccccc3F)cc2OC[C@@H](C)N(C)C[C@@H]1C	x	x	x	x	n	x
C#CCOCCOCCOCCNc1nc(N2CCN(C(=O)CCCCCCCCCCNC(=O)[C@H](CCCCN)n3cc(CCO)nn3)CC2)nc(N2CCN(C(=O)CCCCCCCCCCNC(=O)[C@H](CCCN=C(N)N)n3cc(C[C@@H](C)CC)nn3)CC2)n1	n	n	n	n	n	x
C[C@H](CO)N1C[C@H](C)[C@H](CN(C)Cc2ccc(F)cc2)Oc2cc(C#CCN(C)C)ccc2S1(=O)=O	x	x	x	x	n	n
COc1ccccc1OC(C)C(=O)Nc1nc(-c2ccc(S(=O)(=O)N3CCOCC3)cc2)cs1 (centres undefined)	n	n	n	n	n	60
SMILES	SR-BI HDL uptake	N-glyco inh	SR-BI DiI-HDL act	Rtt109 HAT inh	PglD inh	HIV Env fusion
COc1cc(C(=O)Nc2ccc3c(c2)CCCN3C(=O)c2ccco2)c([N+](=O)[O-])cc1OC	76.0	n	n	n	n	n
COc1ccc([C@@H]2[C@@H]3C(=O)N(C(C)(C)C)C(=O)[C@@H]3[C@]3(Cc4ccc(Cl)cc4)C(=O)N(c4cccc(Br)c4)C(=O)N23)cc1	n	n	n	n	n	78
C[C@@H]1CN([C@@H](C)CO)C(=O)Cc2cc(NC(=O)C3CCCCC3)ccc2O[C@@H]1CN(C)S(=O)(=O)c1ccccc1	x	x	x	x	n	x
Cc1noc(C)c1S(=O)(=O)N(C)C[C@@H]1Oc2ccc(NC(=O)Nc3cccc4ccccc34)cc2CC(=O)N([C@H](C)CO)C[C@@H]1C	x	x	x	x	n	79[16.7 µM]
COc1cc(/C=C(\C#N)c2nc3ccccc3[nH]2)c([N+](=O)[O-])cc1OCc1ccccc1	84.9	n	n	n	n	x
CC1=C(CC/C(C)=N/NC(N)=S)C(C)(C)CCC1	76	n	n	n	n	x
O=C(c1ccc(-c2ccccc2)cc1)c1ccccc1C(=O)N1CCOCC1	n	n	n	n	n	n
COc1ccccc1N=Nc1ccc(O)c2ncccc12	n	n	n	n	n	n
Cc1noc(C)c1S(=O)(=O)Nc1ccc2c(c1)C(=O)N([C@H](C)CO)C[C@@H](C)[C@@H](CN(C)S(=O)(=O)c1cn(C)cn1)O2	x	x	x	x	n	n
CCOC(=O)COn1c2c(c3c4no[n+]([O-])c4ccc31)CCCC2	n	n	n	n	n	x
O=c1c(O)cccc2cc(O)c(O)c(O)c12	n	n	n	u	n	56
COc1ccc(NC(=O)CSc2nc(N)c(C(=O)Nc3ccc(N(C)C)cc3)s2)cc1	n	n	n	n	n	x
COc1cccc(/C=N/Nc2ncnc(Cl)c2N)c1O	n	n	n	n	x	55
COc1cc(/C=N/NC(=O)c2ccncc2)ccc1OC(=O)c1cc(OC)c(OC)c(OC)c1	77	n	n	n	n	n
Cc1ccn2c(Nc3ccccc3)c(-c3ccccn3)nc2c1	x	n	x	n	n	66
C[C@@H]1CCCCO[C@@H](CN(C)Cc2ccc3c(c2)OCO3)[C@@H](C)CN([C@@H](C)CO)C(=O)c2cc(NS(=O)(=O)c3ccc(F)cc3)ccc2O1	x	x	x	x	n	n
O=C(CN1CCOCC1)NCC[C@H]1CC[C@@H](NC(=O)Nc2ccccc2)[C@@H](CO)O1	x	x	x	x	n	n
C[C@H]1CCCCO[C@H](CN(C)Cc2ccc(C(F)(F)F)cc2)[C@@H](C)CN([C@@H](C)CO)C(=O)c2cc(NC(=O)Nc3ccc(F)cc3)ccc2O1	x	x	x	x	n	57.6[16.7 µM]
O=C1C(=O)N(CCN2CCOCC2)C(c2cccc(Cl)c2)/C1=C(\O)c1ccc2c(c1)OCCO2 (centres undefined)	n	n	n	n	n	n
O=C1/C(=C/c2cccc([N+](=O)[O-])c2)CSc2ccc(Cl)cc21	n	n	n	n	x	61
COCC(=O)NC[C@@H]1[C@@H](c2ccc(-c3ccccc3)cc2)[C@@H](CO)N1C(C)=O	x	x	x	x	n	x
COc1ccc(NC(=O)NNC(=O)c2cc3ccccc3cc2O)cc1	96	n	x	n	n	x
COC(=O)C[C@@H]1C[C@@H]2c3cc(NC(=O)Nc4ccc(C(F)(F)F)cc4)ccc3O[C@@H]2[C@H](CO)O1	x	x	x	x	n	n
CCN(CC)S(=O)(=O)c1cc([N+](=O)[O-])ccc1NNC(=O)Nc1ccc(F)cc1	n	n	n	n	n	57

High-throughput results from PubChem BioAssay.
